Calls of active or inactive are those of the source. The rule behind the calls is not given here.
Columns and labels:
Fusarium oxysporum [1] = assay: Antifungal activity against Fusarium oxysporum 1 at 100 ug/disc after 24 hrs by disc diffusion method; type: functional; details: read-out: IZ
Outline: (§1)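 Yeast suspensions (C. albicans strains 1, 2) and mycelial suspensions (F. oxysporum strains 1, 2; Mucor sp.) spread on YPG (0.3% yeast extract, 0.5% peptone, 1% glucose) or PDA agar. Compound applied on filter-paper discs at the stated amount; 28 °C, 24 h. Read-out is inhibition zone diameter. Controls: 50% v/v DMSO vehicle, cycloheximide, amphotericin B.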

Mucor [2] = assay: Antifungal activity against Mucor at 100 ug/disc after 24 hrs by disc diffusion method; type: functional; outline: as §1
Fusarium oxysporum [3] = assay: Antifungal activity against Fusarium oxysporum 1 at 40 ug/disc after 24 hrs by disc diffusion method; type: functional; outline: as §1
Fusarium oxysporum [4] = assay: Antifungal activity against Fusarium oxysporum 2 after 24 hrs by disc diffusion method; type: functional
Outline: (§2)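 Disc diffusion on Candida albicans strains 1 and 2 (yeast suspension), Fusarium oxysporum strains 1 and 2 and Mucor sp. (mycelial suspension), spread on YPG or PDA agar. Compound at graded amounts per filter-paper disc, 28 °C for 24 h. MIC taken as the lowest amount giving a 2 mm inhibition zone. Controls: 50% v/v DMSO vehicle, cycloheximide, amphotericin B.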

Fusarium oxysporum [5] = assay: Antifungal activity against Fusarium oxysporum 1 at 60 ug/disc after 24 hrs by disc diffusion method; type: functional; details: for zone of inhibition at 60 µg/disc: read-out: IZ; outline: as §1
Fusarium oxysporum [6] = assay: Antifungal activity against Fusarium oxysporum 2 at 60 ug/disc after 24 hrs by disc diffusion method; type: functional; details: for zone of inhibition at 60 µg/disc: read-out: IZ; outline: as §1
Candida albicans [7] = assay: Antifungal activity against Candida albicans 1 after 24 hrs by disc diffusion method; type: functional; outline: as §2
Mucor [8] = assay: Antifungal activity against Mucor at 60 ug/disc after 24 hrs by disc diffusion method; type: functional; outline: as §1
Candida albicans [9] = assay: Antifungal activity against Candida albicans 2 after 24 hrs by disc diffusion method; type: functional; outline: as §2
Fusarium oxysporum [10] = assay: Antifungal activity against Fusarium oxysporum 1 after 24 hrs by disc diffusion method; type: functional; outline: as §2
Candida albicans [11] = assay: Antifungal activity against Candida albicans 1 at 100 ug/disc after 24 hrs by disc diffusion method; type: functional; details: read-out: IZ; outline: as §1
Benjaminiella poitrasii [12] = assay: Inhibition of yeast hypha transition at 20 ug/mL after 4 hrs
Mucor [13] = assay: Antifungal activity against Mucor at 40 ug/disc after 24 hrs by disc diffusion method; type: functional; outline: as §1
Candida albicans [14] = assay: Antifungal activity against Candida albicans 2 at 60 ug/disc after 24 hrs by disc diffusion method; type: functional; details: read-out: IZ; outline: as §1
Fusarium oxysporum [15] = assay: Antifungal activity against Fusarium oxysporum 2 at 40 ug/disc after 24 hrs by disc diffusion method; type: functional; details: for zone of inhibition at 40 µg/disc: read-out: IZ; outline: as §1
Candida albicans [16] = assay: Antifungal activity against Candida albicans 2 at 100 ug/disc after 24 hrs by disc diffusion method; type: functional; details: read-out: IZ; outline: as §1
Benjaminiella poitrasii [17] = assay: Inhibition of Benjaminiella poitrasii chitin synthase at 4 ug/mL
Outline: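 Chitin synthase from Benjaminiella poitrasii measured with and without compound at 4 µg/ml, using a non-radioactive chitin synthase assay. Nikkomycin Z used as reference.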

Candida albicans [18] = assay: Antifungal activity against Candida albicans 2 at 40 ug/disc after 24 hrs by disc diffusion method; type: functional; details: for zone of inhibition at 40 µg/disc: read-out: IZ; outline: as §1
Candida albicans [19] = assay: Antifungal activity against Candida albicans 1 at 60 ug/disc after 24 hrs by disc diffusion method; type: functional; details: read-out: IZ; outline: as §1
Candida albicans [20] = assay: Antifungal activity against Candida albicans 1 at 40 ug/disc after 24 hrs by disc diffusion method; type: functional; details: for zone of inhibition at 40 µg/disc: read-out: IZ; outline: as §1
Fusarium oxysporum [21] = assay: Antifungal activity against Fusarium oxysporum 2 at 100 ug/disc after 24 hrs by disc diffusion method; type: functional; details: read-out: IZ; outline: as §1

Row | SMILES | zone of inhibition at 100 µg/disc (Fusarium oxysporum [1]) | Activity (Mucor [2]) | Activity (Fusarium oxysporum [3]) | MIC (Fusarium oxysporum [4]) | zone of inhibition at 60 µg/disc (Fusarium oxysporum [5]) | zone of inhibition at 60 µg/disc (Fusarium oxysporum [6]) | MIC (Candida albicans [7]) | Activity (Mucor [8]) | MIC (Candida albicans [9]) | MIC (Fusarium oxysporum [10]) | zone of inhibition at 100 µg/disc (Candida albicans [11]) | inhibition at 20 µg/mL (Benjaminiella poitrasii [12]) | Activity (Mucor [13]) | zone of inhibition at 60 µg/disc (Candida albicans [14]) | Activity (Fusarium oxysporum [15]) | zone of inhibition at 100 µg/disc (Candida albicans [16]) | inhibition (Benjaminiella poitrasii [17]) | zone of inhibition at 40 µg/disc (Candida albicans [18]) | zone of inhibition at 60 µg/disc (Candida albicans [19]) | zone of inhibition at 100 µg/disc (Fusarium oxysporum [21]) | further results
1 | N#Cc1c(N)nc2c(c1-c1cccc(NC(=O)Nc3cccc(-c4c(C#N)c(N)nc5c4C(=O)CCC5)c3)c1)C(=O)CCC2 | 6 mm | inactive | inactive | 60 µg/disc | 2 mm | 2 mm | 40 µg/disc | inactive | 40 µg/disc | 60 µg/disc | 7 mm | 95% | inactive | 3 mm | inactive | 7 mm | 91% | 3 mm | 3 mm | 6 mm | zone of inhibition at 40 µg/disc (Candida albicans [20]): 3 mm
2 | COc1ccc(NC(=O)Nc2cccc(-c3c(C#N)c(N)nc4c3C(=O)CCC4)c2)cc1 | 2 mm | inactive | inactive | 100 µg/disc |  |  | 40 µg/disc | inactive | 40 µg/disc | 100 µg/disc | 6 mm | 95% | inactive | 3 mm | inactive | 6 mm | 71% | 2 mm | 3 mm | 2 mm | Activity (Fusarium oxysporum [5]): inactive; Activity (Fusarium oxysporum [6]): inactive; zone of inhibition at 40 µg/disc (Candida albicans [20]): 2 mm
3 | CC(=O)Nc1nc2c(c(-c3ccc(C)cc3)c1C#N)C(=O)CCC2 | 5 mm | inactive | inactive | 60 µg/disc | 3 mm | 3 mm | 60 µg/disc | inactive | 60 µg/disc | 60 µg/disc | 7 mm | 90% | inactive | 3 mm | inactive | 7 mm | 66% |  | 3 mm | 5 mm | Activity (Candida albicans [18]): inactive; Activity (Candida albicans [20]): inactive
4 | COc1ccc(-c2c(C#N)c(N)nc3c2C(=O)CCC3)cc1 | 6 mm | inactive | inactive | 100 µg/disc |  |  | 60 µg/disc | inactive | 60 µg/disc | 100 µg/disc | 4 mm | 95% | inactive | 3 mm |  | 4 mm | 81% |  | 3 mm | 6 mm | Activity (Fusarium oxysporum [5]): inactive; Activity (Fusarium oxysporum [6]): inactive; zone of inhibition at 40 µg/disc (Fusarium oxysporum [15]): 3 mm; Activity (Candida albicans [18]): inactive; Activity (Candida albicans [20]): inactive
5 | N#Cc1c(N)nc2c(c1-c1cccc(N3C(=O)C=CC3=O)c1)C(=O)CCC2 | 7 mm | inactive |  | 40 µg/disc | 3 mm | 3 mm | 40 µg/disc | inactive | 40 µg/disc | 40 µg/disc | 7 mm | 95% | inactive | 5 mm |  | 7 mm | 91% | 3 mm | 5 mm | 7 mm | zone of inhibition at 40 µg/disc (Fusarium oxysporum [3]; read-out: IZ): 3 mm; zone of inhibition at 40 µg/disc (Fusarium oxysporum [15]): 3 mm; zone of inhibition at 40 µg/disc (Candida albicans [20]): 3 mm

— ChEMBL document CHEMBL1137451, “Synthesis and evaluation of antifungal properties of a series of the novel 2-amino-5-oxo-4-phenyl-5,6,7,8-tetrahydroquinoline-3-carbonitrile and its analogues” (Bioorg Med Chem, 2007)
